The target of one assay is T1, Myeloperoxidase (Homo sapiens, UniProt P05164).
T1 sequence (P05164 whole entry): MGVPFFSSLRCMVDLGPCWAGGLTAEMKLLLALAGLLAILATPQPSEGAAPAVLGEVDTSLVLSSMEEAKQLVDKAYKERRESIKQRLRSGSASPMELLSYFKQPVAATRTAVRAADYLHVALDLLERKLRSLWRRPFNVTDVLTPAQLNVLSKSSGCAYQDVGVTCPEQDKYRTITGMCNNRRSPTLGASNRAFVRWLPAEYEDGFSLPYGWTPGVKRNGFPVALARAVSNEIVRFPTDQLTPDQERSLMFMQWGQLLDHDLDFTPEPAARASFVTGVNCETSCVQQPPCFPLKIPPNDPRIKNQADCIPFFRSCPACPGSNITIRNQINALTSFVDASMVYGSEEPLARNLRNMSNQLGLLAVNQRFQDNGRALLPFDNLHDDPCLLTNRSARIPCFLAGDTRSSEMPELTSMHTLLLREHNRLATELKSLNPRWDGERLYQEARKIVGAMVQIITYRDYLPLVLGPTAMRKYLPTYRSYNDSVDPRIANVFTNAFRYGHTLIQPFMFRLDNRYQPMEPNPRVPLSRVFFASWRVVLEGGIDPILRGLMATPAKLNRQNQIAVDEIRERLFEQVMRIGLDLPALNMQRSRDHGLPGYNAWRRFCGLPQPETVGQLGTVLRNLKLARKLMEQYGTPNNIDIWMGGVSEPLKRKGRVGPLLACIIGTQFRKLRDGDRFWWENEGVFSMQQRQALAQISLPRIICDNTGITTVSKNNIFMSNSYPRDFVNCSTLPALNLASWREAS
The experiment in a line: Inhibition of myeloperoxidase (unknown origin) assessed as reduction in enzymatic hypochlorous acid production by spectrophotometry based taurine chlorination assay. The class given is single protein. The essentials:
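Started with 40 μM H2O2 and stopped after 5 min with catalase. Developed with an equal volume of 500 uM TMB and 100 μM NaI in 300 mM acetate, pH 5.4. Absorbance read at 650 nm. IC50 given as mean of ≥3 trials ± SD.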

The target of assay [1] is T2, Myeloperoxidase (Homo sapiens) (UniProt P05164).
T2 sequence (whole entry): T1 sequence (P05164 whole entry)
The assay can be described thus: Inhibition of myeloperoxidase (unknown origin) assessed as reduction in H2O2 consumption by H2O2-specific electrode based assay. A digest of the protocol:
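An H2O2-specific electrode sat in a continuously stirred vessel holding 30 μM H2O2, 154 mM NaCl and varied inhibitor concentrations in 10 mM phosphate buffer, pH 7.4. H2O2 concentration was followed in real time to derive IC50.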

Molecules are shown by their SMILES. Calls of active or inactive are those of the source. No cut-off for these calls is given here.

Usually IC50 stands for the concentration needed to halve the response being measured. In the case of `CC(=O)OCC(C)n1c(=O)c2ccccc2n1C(C)=O` (configuration not stated), the IC50 at Myeloperoxidase is above 10000 nM.
On to `c1ccc2c3n(nc2c1)CCS3`, for which the IC50 at Myeloperoxidase was 94 nM. Besides, the inhibition result in assay [1] was “Active”.
For `CCCCn1[nH]c2ccccc2c1=O` the same measures were 792 nM and “Active”.
As to `COc1c2ccccc2nn1C(C)C`, at Myeloperoxidase, the IC50 amounted to 704 nM. The inhibition entry in assay [1] is “Active”.
With `COc1c2ccccc2nn1-c1cccc(I)c1`, on Myeloperoxidase, the IC50 turned out to be 1660 nM.
As for `c1ccc2c3n(nc2c1)CCCO3`, the IC50 on Myeloperoxidase was 359 nM. For the same compound, in assay [1], the inhibition result was “Active”.
Turning to `COc1c2ccccc2nn1CCCCCO`, on Myeloperoxidase, the IC50 was found to be 1540 nM.
Turning to `c1c2c(cc3c4n(nc13)CCCS4)OCO2`, at Myeloperoxidase, the IC50 stood at 140 nM. Besides, the inhibition entry in assay [1] was “Active”.
`c1ccc2c(c1)COc1c3ccccc3nn1-2`: the IC50 on Myeloperoxidase stood at 4150 nM.
As for `COc1c2cc3c(cc2nn1C(C)C)OCO3`, at Myeloperoxidase, the IC50 worked out at 711 nM. The inhibition entry in assay [1] is “Active”.
For `C#Cc1ccc(-n2nc3ccccc3c2OC)cc1`, at Myeloperoxidase, the IC50 came to 1100 nM.
For `COCCn1nc2ccccc2c1OC`, the IC50 on Myeloperoxidase was found to be 1080 nM.
For the compound `c1ccc2c3n(nc2c1)CCCS3`, on Myeloperoxidase, the IC50 amounted to 213 nM. Also, the inhibition result in assay [1] is “Active”.
As for `O=c1c2ccccc2[nH]n1CCCO`, the IC50 at Myeloperoxidase stood at 1950 nM.
With `CCCCn1nc2ccccc2c1OC`, on Myeloperoxidase, the IC50 was 910 nM. The inhibition result in assay [1] was “Active”.
On to `CC(CBr)n1c(=O)c2ccccc2n1CC(=O)N1CCOCC1` (configuration not stated), for which, on Myeloperoxidase, the IC50 is above 10000 nM.
For `COCCOc1c2ccccc2nn1C(C)C`, the IC50 at Myeloperoxidase was found to be 1400 nM.
Take `CCCCn1nc2ccccc2c1OCC`: the IC50 at Myeloperoxidase stood at 807 nM. Moreover, the inhibition entry in assay [1] is “Active”.
For the compound `CC(C)n1[nH]c2ccccc2c1=O`, the IC50 at Myeloperoxidase was 660 nM. In addition, the inhibition result in assay [1] was “Active”.
For the compound `CCCCCCCCn1nc2ccccc2c1OCC`, the IC50 on Myeloperoxidase is above 10000 nM.
As to `CC(C)n1c(=O)c2ccccc2n1S(C)(=O)=O`, the IC50 at Myeloperoxidase was above 10000 nM.
With `c1c2c(cc3c4n(nc13)CCCO4)OCO2`, the IC50 on Myeloperoxidase was found to be 403 nM. Also, in assay [1], the inhibition result is “Active”.
As for `CC(CCl)n1c(=O)c2ccccc2n1S(C)(=O)=O` (configuration not stated), the IC50 at Myeloperoxidase is above 10000 nM.
For the compound `CC(C)n1c(=O)c2ccccc2n1CC(=O)N1CCOCC1`, on Myeloperoxidase, the IC50 was above 10000 nM.
With `COc1c2ccccc2nn1CCCCO`, the IC50 on Myeloperoxidase came out at 1790 nM.
With `COc1c2ccccc2nn1-c1ccccc1`, the IC50 at Myeloperoxidase came out at 2030 nM.
Turning to `O=c1c2ccccc2[nH]n1CCO`, the IC50 on Myeloperoxidase was determined as 2470 nM.
In the case of `CC1COc2c3ccccc3nn21` (configuration not stated), on Myeloperoxidase, the 50% inhibitory concentration (IC50) was 900 nM. In addition, in assay [1], the inhibition entry is “Active”.
Regarding `CCCCCCCCn1[nH]c2ccccc2c1=O`, the IC50 on Myeloperoxidase was above 10000 nM.
`CC1(C)COc2c3ccccc3nn21`: the IC50 at Myeloperoxidase was found to be 1030 nM.
As for `CCCCCCCCn1nc2ccccc2c1OC`, the IC50 on Myeloperoxidase was above 10000 nM.
Take `CC(=O)OCC(C)n1[nH]c2ccccc2c1=O` (configuration not stated): the IC50 on Myeloperoxidase worked out at 2120 nM.
In the case of `COc1c2ccccc2nn1-c1ccc(I)cc1`, on Myeloperoxidase, the IC50 was determined as 2000 nM.
For the compound `COc1c2ccccc2nn1-c1cccc(Cl)c1`, at Myeloperoxidase, the IC50 came out at 4770 nM.
With `c1c2c(cc3c4n(nc13)CCS4)OCO2`, the IC50 on Myeloperoxidase came out at 87 nM. For the same compound, in assay [1], the inhibition result was “Active”.
Regarding `CC(=O)n1c2ccccc2c(=O)n1C(C)C`, the IC50 on Myeloperoxidase is above 10000 nM.
On to `CCOc1c2ccccc2nn1C(C)C`, for which, at Myeloperoxidase, the IC50 was 722 nM. Besides, the inhibition entry in assay [1] is “Active”.
Regarding `CCCCCn1nc2ccccc2c1OC`, the IC50 on Myeloperoxidase is 3880 nM.

The values above are taken from ChEMBL document CHEMBL3352266.
